Source: ChEMBL document CHEMBL4043093, “2-Oxo-3, 4-dihydropyrimido[4, 5-d]pyrimidinyl derivatives as new irreversible pan fibroblast growth factor receptor (FGFR) inhibitors” (Eur J Med Chem, 2017)

Columns and labels:
[1] = target: Insulin receptor (Homo sapiens) (UniProt P06213); experiment: Inhibition of wild-type human partial length INSR (P997 to E1318 residues) expressed in HEK293 cells assessed as residual activity at 1000 nM after 30 mins by Kinomescan method relative to control; format: cell-based
[2] = target: Phosphatidylinositol 5-phosphate 4-kinase type-2 gamma (Homo sapiens) (UniProt Q8TBX8); experiment: Inhibition of wild-type human partial length PIP5K2C (M1 to A421 residues) expressed in HEK293 cells assessed as residual activity at 1000 nM after 30 mins by Kinomescan method relative to control; format: cell-based
[3] = target: 5'-AMP-activated protein kinase catalytic subunit alpha-1 (Homo sapiens) (UniProt Q13131); experiment: Inhibition of wild-type human partial length AMPK alpha1 (M1 to E306 residues) expressed in Escherichia coli BL21 assessed as residual activity at 1000 nM after 30 mins by Kinomescan method relative to control
[4] = target: Tyrosine-protein kinase ITK/TSK (Homo sapiens) (UniProt Q08881); experiment: Inhibition of wild-type human partial length ITK (R335 to L620 residues) expressed in Escherichia coli BL21 assessed as residual activity at 1000 nM after 30 mins by Kinomescan method relative to control
[5] = target: Cyclin-dependent kinase-like 5 (Homo sapiens) (UniProt O76039); experiment: Inhibition of wild-type human partial length CDKL5 (M1 to S337 residues) expressed in HEK293 cells assessed as residual activity at 1000 nM after 30 mins by Kinomescan method relative to control; format: cell-based
[6] = target: MAP kinase-activated protein kinase 2 (Homo sapiens) (UniProt P49137); experiment: Inhibition of wild-type human partial length MAPKAPK2 (V48 to D345 residues) expressed in Escherichia coli BL21 assessed as residual activity at 1000 nM after 30 mins by Kinomescan method relative to control
[7] = target: Cyclin-dependent kinase 7 (Homo sapiens) (UniProt P50613); experiment: Inhibition of wild-type human full length CDK7 (M1 to L344 residues) expressed in HEK293 cells assessed as residual activity at 1000 nM after 30 mins by Kinomescan method relative to control; format: cell-based
How it was run: (§1)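 Single-point screen at a fixed 1 µM, run within a 456-kinase DiscoveRx KINOMEscan panel. Each kinase's read-out is Percent Control, i.e. signal relative to a control without compound. Hits were scored by a Percent Control < 35 cut-off, and an S(35) selectivity score was calculated across the non-mutant kinases.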

[8] = target: Mitogen-activated protein kinase 14 (Homo sapiens) (UniProt Q16539); experiment: Inhibition of wild-type human full length p38-alpha (M1 to S360 residues) expressed in Escherichia coli BL21 assessed as residual activity at 1000 nM after 30 mins by Kinomescan method relative to control
[9] = target: Serine/threonine-protein kinase MRCK beta (Homo sapiens) (UniProt Q9Y5S2); experiment: Inhibition of wild-type human partial length MRCKB (L56 to S417 residues) expressed in Escherichia coli BL21 assessed as residual activity at 1000 nM after 30 mins by Kinomescan method relative to control
[10] = target: Protein kinase C theta type (Homo sapiens) (UniProt Q04759); experiment: Inhibition of wild-type human partial length PRKCQ (L350 to S706 residues) expressed in Escherichia coli BL21 assessed as residual activity at 1000 nM after 30 mins by Kinomescan method relative to control
[11] = target: Serine/threonine-protein kinase BRSK2 (Homo sapiens) (UniProt Q8IWQ3); experiment: Inhibition of wild-type human full length BRSK2 (M1 to L674 residues) expressed in Escherichia coli BL21 assessed as residual activity at 1000 nM after 30 mins by Kinomescan method relative to control; how it was run: as §1
[12] = target: Serine/threonine-protein kinase 32A (Homo sapiens) (UniProt Q8WU08); experiment: Inhibition of wild-type human full length YANK1 (M1 to L396 residues) expressed in HEK293 cells assessed as residual activity at 1000 nM after 30 mins by Kinomescan method relative to control; format: cell-based
[13] = target: Serine/threonine-protein kinase tousled-like 2 (Homo sapiens) (UniProt Q86UE8); experiment: Inhibition of wild-type human partial length TLK2 (E424 to N749 residues) expressed in Escherichia coli BL21 assessed as residual activity at 1000 nM after 30 mins by Kinomescan method relative to control
[14] = target: Protein kinase C delta type (Homo sapiens) (UniProt Q05655); experiment: Inhibition of wild-type human partial length PRKCD (Q328 to D676 residues) expressed in Escherichia coli BL21 assessed as residual activity at 1000 nM after 30 mins by Kinomescan method relative to control
[15] = target: Death-associated protein kinase 2 (Homo sapiens) (UniProt Q9UIK4); experiment: Inhibition of wild-type human full length DAPK2 (M1 to S370 residues) expressed in Escherichia coli BL21 assessed as residual activity at 1000 nM after 30 mins by Kinomescan method relative to control
How it was run: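 Single-concentration screen at 1 µM across a 456-kinase KINOMEscan panel. The read-out is Percent Control for each kinase.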

[16] = target: Serine/threonine-protein kinase WNK4 (Homo sapiens) (UniProt Q96J92); experiment: Inhibition of wild-type human partial length WNK4 (A31 to D461 residues) expressed in HEK293 cells assessed as residual activity at 1000 nM after 30 mins by Kinomescan method relative to control; format: cell-based
[17] = test system: Epidermal growth factor receptor (Homo sapiens), P00533 [G719C]; experiment: Inhibition of human partial length EGFR G719C mutant (R669 to V1011 residues) expressed in Escherichia coli BL21 assessed as residual activity at 1000 nM after 30 mins by Kinomescan method relative to control
How it was run: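 KINOMEscan binding panel of 456 kinases, with the test compound at a single concentration of 1 µM. Read-out is Percent Control.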

[18] = target: Serine/threonine-protein kinase TAO1 (Homo sapiens) (UniProt Q7L7X3); experiment: Inhibition of wild-type human partial length TAOK1 (M1 to A320 residues) expressed in HEK293 cells assessed as residual activity at 1000 nM after 30 mins by Kinomescan method relative to control; format: cell-based
[19] = target: Serine/threonine-protein kinase 10 (Homo sapiens) (UniProt O94804); experiment: Inhibition of wild-type human partial length LOK (E16 to V314 residues) expressed in Escherichia coli BL21 assessed as residual activity at 1000 nM after 30 mins by Kinomescan method relative to control
[20] = target: Serine/threonine-protein kinase/endoribonuclease IRE1 (Homo sapiens) (UniProt O75460); experiment: Inhibition of wild-type human partial length ERN1 (S551 to E852 residues) expressed in HEK293 cells assessed as residual activity at 1000 nM after 30 mins by Kinomescan method relative to control; format: cell-based
[21] = target: Serine/threonine-protein kinase Sgk3 (Homo sapiens) (UniProt Q96BR1); experiment: Inhibition of wild-type human partial length SGK3 (M119 to L496 residues) expressed in HEK293 cells assessed as residual activity at 1000 nM after 30 mins by Kinomescan method relative to control; format: cell-based

Sequence of Cyclin-dependent kinase 7 (Homo sapiens) (P50613 whole entry, the tested form may be a part): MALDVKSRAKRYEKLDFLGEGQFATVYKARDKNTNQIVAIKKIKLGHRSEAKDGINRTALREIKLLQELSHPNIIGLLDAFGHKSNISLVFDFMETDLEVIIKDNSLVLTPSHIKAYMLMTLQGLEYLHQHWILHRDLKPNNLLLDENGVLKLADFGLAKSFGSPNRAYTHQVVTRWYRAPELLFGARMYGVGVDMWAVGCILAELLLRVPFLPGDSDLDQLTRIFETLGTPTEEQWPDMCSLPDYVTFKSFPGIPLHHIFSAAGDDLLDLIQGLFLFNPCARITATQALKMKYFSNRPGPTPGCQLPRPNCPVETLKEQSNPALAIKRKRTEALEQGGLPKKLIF
Sequence of Mitogen-activated protein kinase 14 (Homo sapiens) (Q16539 whole entry, the tested form may be a part): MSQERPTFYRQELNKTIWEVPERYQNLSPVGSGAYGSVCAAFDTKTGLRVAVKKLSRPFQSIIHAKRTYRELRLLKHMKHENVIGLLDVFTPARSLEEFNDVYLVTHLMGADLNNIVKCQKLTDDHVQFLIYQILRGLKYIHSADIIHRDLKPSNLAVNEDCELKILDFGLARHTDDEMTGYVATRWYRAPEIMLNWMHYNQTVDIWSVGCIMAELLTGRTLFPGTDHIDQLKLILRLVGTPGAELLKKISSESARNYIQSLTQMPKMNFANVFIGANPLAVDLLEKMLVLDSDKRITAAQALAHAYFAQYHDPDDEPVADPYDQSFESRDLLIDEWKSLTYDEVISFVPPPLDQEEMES
Sequence of MAP kinase-activated protein kinase 2 (Homo sapiens) (P49137 whole entry, looked up, the tested form may be a part): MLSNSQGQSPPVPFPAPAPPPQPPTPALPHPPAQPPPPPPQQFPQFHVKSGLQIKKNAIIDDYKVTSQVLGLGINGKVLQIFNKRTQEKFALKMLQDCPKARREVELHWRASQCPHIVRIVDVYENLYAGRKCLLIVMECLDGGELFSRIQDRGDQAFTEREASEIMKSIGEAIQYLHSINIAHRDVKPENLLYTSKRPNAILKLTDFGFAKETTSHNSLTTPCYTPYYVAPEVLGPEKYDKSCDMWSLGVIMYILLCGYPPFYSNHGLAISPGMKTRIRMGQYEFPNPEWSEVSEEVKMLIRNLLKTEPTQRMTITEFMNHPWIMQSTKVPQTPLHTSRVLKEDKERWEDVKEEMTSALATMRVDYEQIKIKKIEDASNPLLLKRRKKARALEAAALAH
Sequence of Protein kinase C delta type (Homo sapiens) (Q05655 whole entry, looked up, the tested form may be a part): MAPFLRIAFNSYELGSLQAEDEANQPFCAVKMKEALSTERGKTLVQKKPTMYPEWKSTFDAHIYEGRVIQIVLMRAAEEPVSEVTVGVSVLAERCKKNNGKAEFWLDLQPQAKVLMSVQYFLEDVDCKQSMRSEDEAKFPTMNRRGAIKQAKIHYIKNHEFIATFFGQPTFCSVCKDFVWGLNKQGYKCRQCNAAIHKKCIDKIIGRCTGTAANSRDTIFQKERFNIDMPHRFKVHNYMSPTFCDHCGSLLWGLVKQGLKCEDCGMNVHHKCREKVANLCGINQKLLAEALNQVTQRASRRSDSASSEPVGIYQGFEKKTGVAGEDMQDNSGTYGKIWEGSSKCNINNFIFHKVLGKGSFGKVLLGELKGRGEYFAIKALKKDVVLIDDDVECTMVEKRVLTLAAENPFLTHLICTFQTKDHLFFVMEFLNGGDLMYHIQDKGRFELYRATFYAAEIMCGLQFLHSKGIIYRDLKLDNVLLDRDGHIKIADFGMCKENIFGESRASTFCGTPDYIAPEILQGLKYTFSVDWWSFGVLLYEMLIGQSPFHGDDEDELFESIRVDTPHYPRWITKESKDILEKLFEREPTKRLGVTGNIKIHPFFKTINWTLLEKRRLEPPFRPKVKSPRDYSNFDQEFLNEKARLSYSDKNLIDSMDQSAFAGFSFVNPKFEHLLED
Sequence of Serine/threonine-protein kinase WNK4 (Homo sapiens) (Q96J92 whole entry, the tested form may be a part): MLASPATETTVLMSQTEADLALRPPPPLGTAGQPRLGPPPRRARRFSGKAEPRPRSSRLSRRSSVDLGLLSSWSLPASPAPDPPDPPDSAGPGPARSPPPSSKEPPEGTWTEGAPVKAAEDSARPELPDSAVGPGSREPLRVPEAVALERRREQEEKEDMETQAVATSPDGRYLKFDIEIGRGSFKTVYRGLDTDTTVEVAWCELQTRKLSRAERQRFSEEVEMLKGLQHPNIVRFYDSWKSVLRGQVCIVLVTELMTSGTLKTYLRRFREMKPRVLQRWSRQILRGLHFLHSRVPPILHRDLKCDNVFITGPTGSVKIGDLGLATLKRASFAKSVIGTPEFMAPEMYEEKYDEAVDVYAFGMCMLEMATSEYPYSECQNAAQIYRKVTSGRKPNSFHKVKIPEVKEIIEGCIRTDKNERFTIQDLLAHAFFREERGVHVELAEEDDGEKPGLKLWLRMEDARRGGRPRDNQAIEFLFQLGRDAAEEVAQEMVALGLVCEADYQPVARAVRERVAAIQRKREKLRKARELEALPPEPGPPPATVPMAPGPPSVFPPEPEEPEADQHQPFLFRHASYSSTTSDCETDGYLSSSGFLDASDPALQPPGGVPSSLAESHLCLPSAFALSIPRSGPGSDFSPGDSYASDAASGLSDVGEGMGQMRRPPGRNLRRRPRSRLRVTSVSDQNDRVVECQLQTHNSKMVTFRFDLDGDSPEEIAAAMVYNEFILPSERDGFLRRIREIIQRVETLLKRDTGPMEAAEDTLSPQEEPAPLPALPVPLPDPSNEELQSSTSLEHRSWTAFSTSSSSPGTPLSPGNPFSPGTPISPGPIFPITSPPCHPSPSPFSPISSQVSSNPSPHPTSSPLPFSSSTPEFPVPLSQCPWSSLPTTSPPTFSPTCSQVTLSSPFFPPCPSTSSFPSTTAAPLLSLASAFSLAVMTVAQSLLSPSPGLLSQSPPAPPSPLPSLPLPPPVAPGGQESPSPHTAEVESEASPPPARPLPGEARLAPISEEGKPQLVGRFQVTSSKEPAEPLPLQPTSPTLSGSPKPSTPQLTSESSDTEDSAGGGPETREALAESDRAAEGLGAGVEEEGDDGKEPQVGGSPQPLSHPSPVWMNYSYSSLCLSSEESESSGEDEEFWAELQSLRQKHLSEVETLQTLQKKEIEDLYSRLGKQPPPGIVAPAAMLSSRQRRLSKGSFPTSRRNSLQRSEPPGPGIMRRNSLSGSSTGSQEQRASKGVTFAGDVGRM
Sequence of Protein kinase C theta type (Homo sapiens) (Q04759 whole entry, looked up, the tested form may be a part): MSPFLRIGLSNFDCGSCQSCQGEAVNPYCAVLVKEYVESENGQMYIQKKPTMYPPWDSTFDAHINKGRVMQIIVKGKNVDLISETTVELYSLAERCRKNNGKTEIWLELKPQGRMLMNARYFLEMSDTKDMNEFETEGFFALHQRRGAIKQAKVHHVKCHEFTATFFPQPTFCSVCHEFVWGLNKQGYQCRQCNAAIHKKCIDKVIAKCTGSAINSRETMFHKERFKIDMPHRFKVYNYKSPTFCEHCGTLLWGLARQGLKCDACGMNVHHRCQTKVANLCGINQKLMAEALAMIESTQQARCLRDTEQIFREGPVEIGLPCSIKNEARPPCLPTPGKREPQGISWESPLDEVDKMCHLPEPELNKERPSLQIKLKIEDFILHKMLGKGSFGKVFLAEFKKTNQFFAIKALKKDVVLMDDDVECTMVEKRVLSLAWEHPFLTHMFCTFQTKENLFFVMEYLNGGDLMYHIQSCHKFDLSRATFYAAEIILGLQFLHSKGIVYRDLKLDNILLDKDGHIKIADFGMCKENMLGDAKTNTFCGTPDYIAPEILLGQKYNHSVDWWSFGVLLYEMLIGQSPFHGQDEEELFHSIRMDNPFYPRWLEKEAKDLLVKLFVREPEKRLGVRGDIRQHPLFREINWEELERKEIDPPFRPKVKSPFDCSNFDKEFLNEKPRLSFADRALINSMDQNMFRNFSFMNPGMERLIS
Sequence of Serine/threonine-protein kinase TAO1 (Homo sapiens) (Q7L7X3 whole entry, the tested form may be a part): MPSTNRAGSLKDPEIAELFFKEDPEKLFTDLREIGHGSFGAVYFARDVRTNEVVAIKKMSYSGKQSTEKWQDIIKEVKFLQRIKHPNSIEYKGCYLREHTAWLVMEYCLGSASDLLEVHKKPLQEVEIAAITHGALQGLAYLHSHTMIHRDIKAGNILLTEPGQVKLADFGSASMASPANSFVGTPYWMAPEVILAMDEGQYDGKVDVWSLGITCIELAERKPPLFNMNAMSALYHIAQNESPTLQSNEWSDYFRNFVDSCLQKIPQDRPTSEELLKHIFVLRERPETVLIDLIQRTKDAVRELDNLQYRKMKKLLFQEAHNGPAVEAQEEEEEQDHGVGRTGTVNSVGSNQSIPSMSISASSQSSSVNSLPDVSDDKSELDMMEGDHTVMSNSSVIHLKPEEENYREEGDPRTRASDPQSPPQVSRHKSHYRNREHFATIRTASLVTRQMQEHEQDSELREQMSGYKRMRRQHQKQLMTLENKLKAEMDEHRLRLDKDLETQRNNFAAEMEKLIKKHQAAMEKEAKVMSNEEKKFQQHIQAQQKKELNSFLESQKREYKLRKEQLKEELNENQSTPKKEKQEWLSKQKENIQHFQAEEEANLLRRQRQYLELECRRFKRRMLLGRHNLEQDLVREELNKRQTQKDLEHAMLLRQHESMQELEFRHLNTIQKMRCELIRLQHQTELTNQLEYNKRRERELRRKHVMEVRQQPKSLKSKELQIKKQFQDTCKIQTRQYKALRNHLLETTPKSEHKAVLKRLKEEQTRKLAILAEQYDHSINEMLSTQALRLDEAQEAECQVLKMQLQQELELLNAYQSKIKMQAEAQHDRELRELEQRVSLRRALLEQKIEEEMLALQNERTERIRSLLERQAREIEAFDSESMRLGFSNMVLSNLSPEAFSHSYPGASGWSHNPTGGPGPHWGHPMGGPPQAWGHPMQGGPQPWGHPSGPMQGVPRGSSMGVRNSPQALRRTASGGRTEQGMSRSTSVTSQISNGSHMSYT

COc1cc(OC)c(Cl)c(N2Cc3cnc(Nc4ccc(F)cc4)nc3N(C3CCN(C(=O)/C=C/CN(C)C)CC3)C2=O)c1Cl
Activity [1]: 87% | Activity [2]: 6.3% | Activity [3]: 96% | Activity [4]: 100% | Activity [5]: 100% | Activity [6]: 99% | Activity [7]: 100% | Activity [8]: 98% | Activity [9]: 100% | Activity [10]: 100% | Activity [11]: 99% | Activity [12]: 100% | Activity [13]: 96% | Activity [14]: 93% | Activity [15]: 100% | Activity [16]: 100% | Activity [17]: 87% | Activity [18]: 13% | Activity [19]: 34% | Activity [20]: 100% | Activity [21]: 87%
